From paper PMC8958324 (iScience, 2022)

Key:
opsin = conditions: 11CR binding with opsin; ref Tian et al., 2017a; cited from earlier work
Rho F212W = Rho F212W (Bos taurus, UniProt P02699, F212W); test: Trp-based FRET assay, 11CR entry kinetics; assay type: binding, bovine
Method in brief: (§1)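 Mutant bovine opsin is expressed in HEK293F cells, regenerated with 5 μm 11CR overnight at 4°C, then 1D4-immunopurified in DDM and C9-peptide eluted. Receptor at 0.25–0.30 μm is diluted into 1% POPC/1% CHAPS bicelles, pH 6.0, stirred in a temperature-controlled cuvette, with 11CR at 0.5–30 μm final. Trp quenching (ex 295, em 330 nm) is fitted pseudo-first-order; k2 = kobs/[retinal]. Data are mean ± STD of ≥3 trials.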

Rho T94I [1] = biological target: T1, Rho T94I (Bos taurus, UniProt P02699, T94I); test: Trp-based FRET assay, 11CR entry kinetics; assay type: binding, bovine
Method in brief: as §1

Rho A269W = Rho A269W (Bos taurus, UniProt P02699, A269W); test: regeneration with 11CR; assay type: binding, bovine; conditions: expressed at very low level
Rho A269Y = Rho A269Y (Bos taurus, UniProt P02699, A269Y); test: regeneration with 11CR; assay type: binding, bovine; conditions: 11CR 15 μM, over 48 h
S144-Alexa488 Rho F208W = S144-Alexa488 Rho F208W (Bos taurus, UniProt P02699, F208W/S144F); test: Alexa488-based FRET assay, 11CR entry kinetics; assay type: binding, bovine; conditions: F208W vs wt; Eyring plot
Method in brief: (§2)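 Bovine opsin bearing S144azF is expressed in HEK293F cells with 1 mm azF for 96 h and regenerated with 11CR. It is purified by 1D4 immunopurification in DDM and labelled on resin with 50 μm Alexa488-DIBO for 18 h at 25°C. Labelled receptor (5–50 nm) sits in 1% POPC/1% CHAPS bicelles, pH 6.0, with 0.5–30 μm 11CR. Fluorescence (ex 488, em 520 nm) decay gives kobs; kon = kobs/[retinal], measured across temperatures for Eyring plots; mean ± STD.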

Rho I189P [2] = biological target: T2, Rho I189P (Bos taurus, UniProt P02699, I189P); test: Trp-based FRET assay, 11CR entry kinetics; assay type: binding, bovine; conditions: I189P vs I189, TM5 single vs TM5/I189P double mutants, kon Trp
Method in brief: as §1

S144-Alexa488 Rho F212A = S144-Alexa488 Rho F212A (Bos taurus, UniProt P02699, F212A/S144F); test: Alexa488-based FRET assay, 11CR entry kinetics; assay type: binding, bovine; conditions: F212A vs wt; Eyring plot
Method in brief: as §2

Rho I189P [3] = biological target: T2, Rho I189P; test: Trp-based FRET assay, ATR release kinetics; assay type: binding, bovine; conditions: I189P vs I189, TM5 single vs TM5/I189P double mutants, koff Trp
Method in brief: (§3)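 ATR release runs on HEK293F-expressed, 1D4-immunopurified mutant bovine rhodopsin at 0.25–0.30 μm in 1% POPC/1% CHAPS bicelles, pH 6.0. Release is followed as recovery of Trp fluorescence (ex 295, em 330 nm), the inverse of retinal-induced quenching, integrated for 2 s every 30 s. Traces are fitted to a single exponential to give koff, reported as mean ± STD of ≥3 trials.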

Rho A269F = Rho A269F (Bos taurus, UniProt P02699, A269F); test: Trp-based FRET assay, ATR release kinetics; assay type: binding, bovine
Method in brief: as §3

Rho T94I [4] = biological target: T1, Rho T94I; test: Trp-based FRET assay, ATR release kinetics; assay type: binding, bovine
Method in brief: as §3

Rho F212A = Rho F212A (Bos taurus, UniProt P02699, F212A); test: Trp-based FRET assay, ATR release kinetics; assay type: binding, bovine
Method in brief: as §3

Row | 11CR entry kinetics normalized to the wt Rho (Rho F212W) | 11CR entry kinetics (relative to wt) (Rho T94I [1]) | regeneration with 11CR (Rho A269W) | regeneration with 11CR (Rho A269Y) | increase of activation enthalpy (Δ‡H) of 11CR entry (S144-Alexa488 Rho F208W) | reduction of activation free energy Δ‡Gon by I189P (Rho I189P [2]) | reduction of activation enthalpy (Δ‡H) of 11CR entry (S144-Alexa488 Rho F212A) | reduction of activation free energy Δ‡Goff by I189P (Rho I189P [3]) | ATR exit kinetics normalized to the wt Rho (Rho A269F) | ATR release kinetics (relative to wt) (Rho T94I [4]) | ATR exit kinetics normalized to the wt Rho (Rho F212A) | Structure (SMILES) | activation barrier Δ‡Gon (opsin)
1 | 0.043 ± 0.022 | 0.80 ± 0.04 | failed to regenerate | could not be regenerated | 4.8 ± 3.1 kcal/mol | 1.6 ± 0.3 kcal/mol | 3.7 ± 1.6 kcal/mol | – | – | – | – | CC1=C(/C=C/C(C)=C/C=C/C(C)=C/C=O)C(C)(C)CCC1 [11CR, 11-cis-retinal] | 13.5 kcal/mol
2 | – | – | – | – | – | – | – | 1.6 ± 0.8 kcal/mol | 0.91 ± 0.07 | 0.17 ± 0.02 | 2.82 ± 1.0 | CC1=C(/C=C/C(C)=C/C=C/C(C)=C/C=O)C(C)(C)CCC1 [ATR, all-trans-retinal] | –
